# ChEMBL document CHEMBL4376884, “Toward a Rational Design of Polyamine-Based Zinc-Chelating Agents for Cancer Therapies” (J Med Chem, 2020)
# Active and inactive are the calls of the source. The calls are words filed in the database; no cut-off is given here.
# What was measured:
# LN-229 [1] = test: Metal chelating activity in human LN229 cells assessed as decrease in intracellular concentration of labile zinc ions by measuring reduction in zinquin-Zn2+ complex formation incubated for 12 hrs followed by incubation with fluorophore-zinquin for 30 mins by spectrofluorometric analysis; format: cell-based
# How it was run: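 LN229 cells were treated 12 h, trypsinized, pelleted and checked by Trypan Blue. Then 6x10⁶ cells in 1 mL PBS were loaded with Zinquin 25 μM for 30 min at 37 °C in the dark. Fluorescence was read at ex 370/em 475 nm with a 400–600 nm scan, normalized to cell number, untreated set to 100; four independent experiments.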
# JeKo-1 = test: Antiproliferative activity against human JeKo1 cells assessed as reduction in cell viability at 10 uM incubated for 48 hrs by cell titer-glo assay; format: functional, cell-based
# How it was run: (§1)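 Cells plated and treated 24 h later with 10 µM compound for 48 h; viable cells quantified by CellTiter-Glo ATP luminescence. Expressed as percentage of viable cells relative to untreated; mean ± SD of three independent experiments, each in triplicate.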
# LN-229 [2] = test: Antiproliferative activity against human LN229 cells assessed as reduction in cell viability at 10 uM incubated for 48 hrs by cell titer-glo assay; format: functional, cell-based; how it was run: as §1
# [3] = Metal chelating activity assessed as Zn2+-compound complex formation by measuring stability constant for ZnL(OH) in 0.15M NaCl and hydroalcoholic solutions (H2O/EtOH 70:30) at 298.1K by potentiometric titration analysis
# How it was run: (§2)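 Glass-electrode potentiometric titration with an Ag/AgCl reference in saturated KCl. The electrode was calibrated as an [H+] probe against standardized HCl with CO₂-free NaOH, using Gran's method (pKw 13.73(1)). Range was pH 2.0–11.0, with metal and ligand at 1×10⁻³ to 5×10⁻³ M in 1:1 ratio. At least two curves per compound were merged and fitted with HYPERQUAD.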
# [4] = Metal chelating activity assessed as Zn2+-compound complex formation by measuring stability constant for ZnL(OH) using pre-Zn2+-complexed compound (ZnL) in 0.15M NaCl and hydroalcoholic solutions (H2O/EtOH 70:30) at 298.1K by potentiometric titration analysis; how it was run: as §2
# Jurkat = test: Antiproliferative activity against human Jurkat cells assessed as reduction in cell viability at 10 uM incubated for 48 hrs by cell titer-glo assay; format: functional, cell-based; how it was run: as §1
# U-87 MG = test: Antiproliferative activity against human U87MG cells assessed as reduction in cell viability at 10 uM incubated for 48 hrs by cell titer-glo assay; format: functional, cell-based; settings: U-87MG ATCC; how it was run: as §1
# [5] = Metal chelating activity assessed as Zn2+-compound complex formation by measuring stability constant for ZnH2L2 in 0.15M NaCl and hydroalcoholic solutions (H2O/EtOH 70:30) at 298.1K by potentiometric titration analysis
# How it was run: (§3)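 Potentiometric titration at pH 2.0–11.0 with Ag/AgCl reference electrode. Glass electrode calibrated against HCl with CO2-free NaOH by Gran's method (pKw = 13.73). Metal and ligand each at 1×10⁻³ to 5×10⁻³ M, 1:1 molar ratio. At least two titration curves per compound, merged and fitted with HYPERQUAD to give stability constants.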
# [6] = Metal chelating activity assessed as Zn2+-compound complex formation by measuring stability constant for ZnL(OH)2 in 0.15M NaCl and hydroalcoholic solutions (H2O/EtOH 70:30) at 298.1K by potentiometric titration analysis; how it was run: as §2
# [7] = Metal chelating activity assessed as Zn2+-compound complex formation by measuring stability constant for ZnL in 0.15M NaCl and hydroalcoholic solutions (H2O/EtOH 70:30) at 298.1K by potentiometric titration analysis; how it was run: as §2
# [8] = Metal chelating activity assessed as Zn2+-compound complex formation by measuring stability constant for ZnL(OH)2 using pre-Zn2+-complexed compound (ZnL(OH)) in 0.15M NaCl and hydroalcoholic solutions (H2O/EtOH 70:30) at 298.1K by potentiometric titration analysis; how it was run: as §2
# DNA [9] = test: Induction of DNA damage in human LN229 cells assessed as increase in gammaH2AX phosphorylation at Ser139 residue at 1 uM incubated for 4 hrs by Flow cytometry analysis; format: cell-based
# How it was run: (§4)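 Z-138 and LN229 cells treated 4 h with 10 µM compound or 1 µM doxorubicin. Fixed in 3.7% formaldehyde on ice, permeabilized with 0.2% Triton X, stained with rabbit anti-pS139 H2A.X (1:400) and Alexa 555 secondary, then analysed by flow cytometry. Fold γH2AX fluorescence versus untreated; mean ± SD of three experiments.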
# DNA [10] = test: Induction of DNA damage in human Z138 cells assessed as increase in gammaH2AX phosphorylation at Ser139 residue at 1 uM incubated for 4 hrs by Flow cytometry analysis; format: cell-based; how it was run: as §4
# [11] = Metal chelating activity assessed as Zn2+-compound complex formation at physiological pH 7.4 by quantum mechanical studies
# How it was run: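 Zn2+ complexes modelled by DFT, B3LYP, gas phase. Basis set def2-SV(P), with MDF10 Stuttgart-Dresden effective core potential for Zn and Grimme dispersion correction. Vibrational frequencies and zero-point correction computed for each minimum.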
# [12] = Metal chelating activity assessed as Zn2+-compound complex formation by measuring stability constant for ZnL(OH) using pre-Zn2+-complexed compound (ZnL) in 0.15M NaCl at 298.1K by potentiometric titration analysis; how it was run: as §2
# [13] = Metal chelating activity assessed as Zn2+-compound complex formation by measuring stability constant for ZnL(OH)2 in 0.15M NaCl at 298.1K by potentiometric titration analysis; how it was run: as §2
# [14] = Metal chelating activity assessed as Zn2+-compound complex formation by measuring stability constant for ZnL(OH)2 using pre-Zn2+-complexed compound (ZnL(OH)) in 0.15M NaCl at 298.1K by potentiometric titration analysis; how it was run: as §2
# [15] = Metal chelating activity assessed as Zn2+-compound complex formation by measuring stability constant for ZnL in 0.15M NaCl at 298.1K by potentiometric titration analysis; how it was run: as §2
# [16] = Metal chelating activity assessed as Zn2+-compound complex formation by measuring stability constant for ZnHL in 0.15M NaCl at 298.1K by potentiometric titration analysis; how it was run: as §2
# [17] = Metal chelating activity assessed as Zn2+-compound complex formation by measuring stability constant for ZnL(OH) in 0.15M NaCl at 298.1K by potentiometric titration analysis; how it was run: as §2
# PC-3 = test: Inhibition of colony formation in human PC3 cells at 30 uM incubated for 4 hrs by crystal violet staining based colony counting method; format: functional, cell-based
# How it was run: (§5)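 LN229 and PC3 cells treated for 4 h with compound (10 µM) or with etoposide (30 µM positive control), washed, trypsinized and replated at 3000 cells per 60-mm plate. Colonies grown 7–10 days, fixed and stained with 0.5% crystal violet in 70% ethanol, and counted. Reported as percent of control; four independent experiments, each in duplicate.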
# LN-229 [18] = test: Inhibition of colony formation in human LN229 cells at 30 uM incubated for 4 hrs by crystal violet staining based colony counting method; format: functional, cell-based; how it was run: as §5
# [19] = Metal chelating activity assessed as Zn2+-compound complex formation by measuring stability constant for ZnHL using pre-Zn2+-complexed compound (ZnL) in 0.15M NaCl at 298.1K by potentiometric titration analysis; how it was run: as §2
# [20] = Metal chelating activity assessed as Zn2+-compound complex formation by measuring stability constant for ZnH2L in 0.15M NaCl at 298.1K by potentiometric titration analysis; how it was run: as §3
# [21] = Metal chelating activity assessed as Zn2+-compound complex formation by measuring stability constant for ZnH2L using pre-Zn2+-complexed compound (ZnHL) in 0.15M NaCl at 298.1K by potentiometric titration analysis; how it was run: as §3
# Fibroblast = test: Cytotoxicity against human Fibroblast assessed as reduction in cell viability incubated for 48 hrs by cell titer-glo assay; format: cell-based
# How it was run: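 Dose-response: cells plated, treated 24 h later for 48 h, then ATP measured by CellTiter-Glo luminescence. IC50 given as mean ± SD from three independent experiments, each in triplicate. Fibroblasts came from individuals. Cells were kept in RPMI or DMEM with 10% heat-inactivated FBS and penicillin/streptomycin at 37 °C, 5% CO2.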
Compound,Activity (LN-229 [1]),Activity (JeKo-1),Activity (LN-229 [2]),Activity (Jurkat),Activity (U-87 MG),Activity [11],log K [12],log K [13],log K [14],log K [15],log K [17],also measured
CN(CCNCc1ccncc1)CCNCc1ccncc1,inactive,inactive,inactive,inactive,inactive,–,–,–,–,–,–,log K [3]: -2.6; log K [4]: -9.17; log K [5]: 24.3; log K [6]: -12.3; log K [7]: 6.57; log K [8]: -9.68
O=S(=O)(c1cccc2cccnc12)N(CCNCc1ccccn1)CCNCc1ccccn1,–,Active,Active,Active,–,–,–,–,–,–,–,–
COc1cccc2c1C(=O)c1c(O)c3c(c(O)c1C2=O)C[C@@](O)(C(=O)CO)C[C@@H]3O[C@H]1C[C@H](N)[C@H](O)[C@H](C)O1,–,–,–,–,–,–,–,–,–,–,–,Activity (DNA [9]): Active; Activity (DNA [10]): Active
O=C(NCCN(CCNC(=O)c1ccccn1)Cc1ccc2ccccc2c1)c1ccccn1,inactive,–,–,–,–,Active,–,–,–,–,–,–
c1cncc(CNCCN(CCNCc2cccnc2)Cc2ccc3ccccc3c2)c1,inactive,inactive,inactive,inactive,inactive,63.4%,-8.6,-12.1,-9.54,6.04,-2.56,log K [16]: 14.1
O=S(=O)(c1cccc2ccccc12)N(CCNCc1ccccn1)CCNCc1ccccn1,inactive,Active,Active,Active,Active,–,-10,-11.8,-10.3,7.53,-1.48,–
COc1cc([C@@H]2c3cc4c(cc3[C@@H](O[C@@H]3O[C@@H]5CO[C@@H](C)O[C@H]5[C@H](O)[C@H]3O)[C@H]3COC(=O)[C@H]23)OCO4)cc(OC)c1O,–,–,–,–,–,–,–,–,–,–,–,inhibition (PC-3): Active; inhibition (LN-229 [18]): Active
CN(C)c1cccc2c(S(=O)(=O)N(CCNCc3ccccn3)CCNCc3ccccn3)cccc12,inactive,Active,Active,Active,Active,Active,-9.55,-11.5,-10.4,8.38,-1.17,log K [19]: 4.61; log K [20]: 17.5; log K [16]: 13; log K [21]: 4.5
c1ccc(CN(CCN(Cc2ccccn2)Cc2ccccn2)Cc2ccccn2)nc1,–,–,–,–,–,–,–,–,–,–,–,IC50 (Fibroblast): 6.7 µM
c1ccc2cc(CN(CCNCc3ccncc3)CCNCc3ccncc3)ccc2c1,inactive,inactive,inactive,inactive,inactive,60.7%,-8.99,-12.9,-8.67,4.72,-4.22,–
